Measured values taken from ChEMBL document CHEMBL1129408, “Development of novel, potent, and selective dopamine reuptake inhibitors through alteration of the piperazine ring of 1-[2-(diphenylmethoxy)ethyl]-and 1-[2-[bis(4-fluorophenyl)methoxy]ethyl]-4-(3-phenylpropyl)piperazines (GBR 12935 and GBR 12909)” (J Med Chem, 1996).

How the values were obtained:
[1] = target: Sodium-dependent serotonin transporter (Rattus norvegicus, UniProt P31652); assay: Inhibition of [3H]5-HT reuptake at rat serotonin transporter
Procedure, shortened: (§1)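 Uptake into synaptosomes in Krebs-phosphate buffer, pH 7.4, with ascorbic acid 1 mg/mL and pargyline 50 µM. Final tracer was 5 nM [3H]DA or 2 nM [3H]5HT. Incubated at 25 °C for 15 min (DA) or 30 min (5HT), then filtered and filter tritium counted. IC50 derived.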

[2] = target: T1, Sodium-dependent dopamine transporter (Rattus norvegicus, UniProt P23977); assay: Inhibition of dopamine DA reuptake; procedure, shortened: as §1
[3] = target: T1, Sodium-dependent dopamine transporter; assay: Binding affinity against dopamine transporter using radioligand as [3H]GBR 12935
Procedure, shortened: (§2)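 DAT binding by displacement of 2 nM [3H]GBR 12935 or 0.01 nM [125I]RTI 55. Drugs were in 55.2 mM sodium phosphate buffer, pH 7.4, with 1 mg/mL BSA; radioligand was in the same buffer with chymostatin, leupeptin, EDTA and EGTA. Incubated in triplicate for 18-24 h at 4 °C to equilibrium, then filtered over polyethylenimine-presoaked GF/B filters. IC50 derived.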

[4] = target: Monoamine transporters; serotonin & dopamine (Rattus norvegicus) (UniProt P31652+P23977); assay: Ratio of binding affinities of Serotonin transporter vs Dopamine transporter reuptake; type: protein assay
Procedure, shortened: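 Ratio is the IC50 for [3H]5HT reuptake over the IC50 for [3H]DA reuptake. Both were measured in synaptosomes at 25 °C: 2 nM [3H]5HT for 30 min and 5 nM [3H]DA for 15 min, in Krebs-phosphate buffer, pH 7.4, with pargyline and ascorbic acid.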

[5] = Ratio of receptor binding affinities of [3H]5-HT vs [125I]-RTI 55 uptake
[6] = target: T1, Sodium-dependent dopamine transporter; assay: Compound was tested for binding against Dopamine transporter using radioligand as […]
[7] = target: T1, Sodium-dependent dopamine transporter; assay: Binding against Dopamine transporter using radioligand as [3H]GBR 12935
[8] = target: T1, Sodium-dependent dopamine transporter; assay: Compound was tested for binding affinity against dopamine transporter using radioligand as […]; procedure, shortened: as §2

Sequence of Monoamine transporters; serotonin & dopamine (Rattus norvegicus) (P23977 whole entry, looked up): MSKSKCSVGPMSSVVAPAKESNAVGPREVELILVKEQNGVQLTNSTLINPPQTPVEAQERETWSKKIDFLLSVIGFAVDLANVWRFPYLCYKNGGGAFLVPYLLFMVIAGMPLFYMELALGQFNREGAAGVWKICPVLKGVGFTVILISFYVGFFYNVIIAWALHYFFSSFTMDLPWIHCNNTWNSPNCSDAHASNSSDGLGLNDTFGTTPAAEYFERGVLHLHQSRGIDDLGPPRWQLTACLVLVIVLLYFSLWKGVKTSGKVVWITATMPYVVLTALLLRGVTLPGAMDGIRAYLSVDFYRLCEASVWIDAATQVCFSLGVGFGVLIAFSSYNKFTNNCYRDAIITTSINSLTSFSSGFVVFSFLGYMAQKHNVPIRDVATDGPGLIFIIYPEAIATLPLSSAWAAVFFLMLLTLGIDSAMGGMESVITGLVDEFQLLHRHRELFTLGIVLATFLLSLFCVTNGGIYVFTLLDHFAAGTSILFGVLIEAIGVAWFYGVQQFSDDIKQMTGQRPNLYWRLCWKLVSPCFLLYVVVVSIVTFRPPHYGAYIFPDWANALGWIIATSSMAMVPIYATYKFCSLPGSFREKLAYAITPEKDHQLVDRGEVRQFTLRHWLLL
Sequence of Monoamine transporters; serotonin & dopamine (Rattus norvegicus) (P31652 whole entry, looked up): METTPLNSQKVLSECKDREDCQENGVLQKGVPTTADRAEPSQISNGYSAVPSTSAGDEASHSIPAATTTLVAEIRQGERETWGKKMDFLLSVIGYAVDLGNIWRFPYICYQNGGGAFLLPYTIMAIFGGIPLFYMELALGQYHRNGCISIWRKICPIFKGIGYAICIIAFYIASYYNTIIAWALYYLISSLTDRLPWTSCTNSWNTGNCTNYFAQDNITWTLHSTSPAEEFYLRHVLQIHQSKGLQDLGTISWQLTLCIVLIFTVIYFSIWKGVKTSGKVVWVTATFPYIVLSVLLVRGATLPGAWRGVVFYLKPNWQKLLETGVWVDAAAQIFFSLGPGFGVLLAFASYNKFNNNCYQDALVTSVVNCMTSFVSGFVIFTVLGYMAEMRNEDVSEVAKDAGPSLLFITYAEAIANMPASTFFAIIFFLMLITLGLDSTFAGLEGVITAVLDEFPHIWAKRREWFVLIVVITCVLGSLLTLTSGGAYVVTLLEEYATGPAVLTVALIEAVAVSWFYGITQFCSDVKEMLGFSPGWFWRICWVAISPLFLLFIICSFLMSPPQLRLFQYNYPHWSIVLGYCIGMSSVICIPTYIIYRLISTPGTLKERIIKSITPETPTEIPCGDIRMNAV
T1 sequence (P23977 whole entry): as the sequence (P23977 whole entry, looked up) above
Sequence of Sodium-dependent serotonin transporter (P31652 whole entry): as the sequence (P31652 whole entry, looked up) above

| SMILES | IC50 [1] [nM] | IC50 [2] [nM] | IC50 [3] [nM] | Ratio [4] | Ratio [5] | IC50 [6] [nM] | IC50 [7] [nM] | IC50 [8] [nM] |
| --- | --- | --- | --- | --- | --- | --- | --- | --- |
| C[C@@H]1CN(CCCc2ccccc2)[C@@H](C)CN1CCCc1ccccc1 | 2530 | 1330 | 9940 | 0.1 |  |  |  |  |
| c1ccc(CCCNC[C@@H]2CCCN2CCOC(c2ccccc2)c2ccccc2)cc1 | 986 | 0.7 | 5.1 | 1410 |  |  |  |  |
| c1ccc(C(OCCN2CCN(CCOC(c3ccccc3)c3ccccc3)CC2)c2ccccc2)cc1 | 1710 | 12 |  | 1.3 | 7.5 | 1.6 | 9.3 |  |
| c1ccc(CCCN2CCNCC2)cc1 | 361 | > 30000 |  |  |  |  | > 30000 |  |
| c1ccc(CCCN2CCCCN(CCOC(c3ccccc3)c3ccccc3)CC2)cc1 | 1590 | 93 | 864 | 17 |  |  |  |  |
| NCCCCNCCOC(c1ccccc1)c1ccccc1 | 6830 |  | 9780 |  |  |  |  |  |
| Fc1ccc(C(OCCN2CCNCC2)c2ccc(F)cc2)cc1 | 1400 | 71 |  | 0.7 |  |  | 104 |  |
| CN(CCCc1ccccc1)CCN(C)CCOC(c1ccccc1)c1ccccc1 | 2450 |  | 27 |  |  |  |  |  |
| C[C@@H]1CN(CCOC(c2ccccc2)c2ccccc2)[C@@H](C)CN1 | 25300 | 138 | 1000 | 183 |  |  |  |  |
| C[C@@H]1CN(CCOC(c2ccc(F)cc2)c2ccc(F)cc2)[C@@H](C)CN1C/C=C/c1ccccc1 | 1180 | 28 |  | 42 |  |  | 23 |  |
| c1ccc(CCCN2CCN(CCCc3ccccc3)CC2)cc1 | 1340 | 1640 |  | 0.2 |  |  | 7760 |  |
| C[C@@H]1CN(CCOC(c2ccccc2)c2ccccc2)[C@@H](C)CN1C/C=C/c1ccccc1 | 2680 | 20 | 103 | 134 |  |  |  |  |
| c1ccc(C(OCCN2CCCNCC2)c2ccccc2)cc1 | 14300 | 651 | 1360 | 22 |  |  |  |  |
| C[C@@H]1CN(CCOC(c2ccccc2)c2ccccc2)[C@@H](C)CN1CCCc1ccccc1 | 1730 |  |  |  |  |  | 21 |  |
| Fc1ccc(C(OCCN2CCCN(CCCc3ccccc3)CC2)c2ccc(F)cc2)cc1 | 112 | 3.4 |  | 33 |  |  | 4.4 |  |
| C[C@@H]1CN(CCOC(c2ccc(F)cc2)c2ccc(F)cc2)[C@@H](C)CN1CCOC(c1ccc(F)cc1)c1ccc(F)cc1 | 4240 | 86 | 36 | 2.4 |  |  |  |  |
| CC1(C)CN(CCCc2ccccc2)CCN(CCOC(c2ccccc2)c2ccccc2)C1 | 3150 | 87 | 286 | 36 |  |  |  |  |
| CNCCN(C)CCOC(c1ccccc1)c1ccccc1 | > 10000 | 545 | 834 |  |  |  |  |  |

| SMILES | IC50 [1] [nM] | IC50 [2] [nM] | IC50 [3] [nM] | Ratio [4] | Ratio [5] | IC50 [6] [nM] | IC50 [7] [nM] | IC50 [8] [nM] |
| --- | --- | --- | --- | --- | --- | --- | --- | --- |
| c1ccc(C(OCCN2CCNCC2)c2ccccc2)cc1 | 9570 | 124 | 110 | 1.1 |  |  |  |  |
| CC(C)(CN)CNCCOC(c1ccccc1)c1ccccc1 | > 10000 | 453 | 1460 |  |  |  |  |  |
| c1ccc(CCCN2CCCN(CCOC(c3ccccc3)c3ccccc3)CC2)cc1 | 34100 | 7.2 | 7.9 | 4740 |  |  |  |  |
| c1ccc(CCCNCCCCNCCOC(c2ccccc2)c2ccccc2)cc1 | 376 | 35 |  | 11 |  |  | 80 |  |
| c1ccc(CCCNC[C@H]2CCCN2CCOC(c2ccccc2)c2ccccc2)cc1 | 3210 | 127 | 747 | 25 |  |  |  |  |
| Fc1ccc(C(OCCN2CCCNCC2)c2ccc(F)cc2)cc1 | 2080 | 17 | 143 | 122 |  |  |  |  |
| C[C@@H]1CN(CCOC(c2ccccc2)c2ccccc2)[C@@H](C)CN1CCOC(c1ccccc1)c1ccccc1 | 6220 | 35 | 33 | 1.1 |  |  |  |  |
| C[C@@H]1CN(CCOC(c2ccc(F)cc2)c2ccc(F)cc2)[C@@H](C)CN1CCCc1ccccc1 | 459 | 15 |  | 31 |  |  | 40 |  |
| Fc1ccc(C(OCCN2CCC[C@H]2CNCCCc2ccccc2)c2ccc(F)cc2)cc1 | 20100 | 29 |  | 693 |  |  | 104 |  |
| CC(C)(CNCCCc1ccccc1)CNCCOC(c1ccccc1)c1ccccc1 | 1890 | 83 | 169 | 23 |  |  |  |  |
| C[C@@H]1CN(CCOC(c2ccc(F)cc2)c2ccc(F)cc2)[C@@H](C)CN1 | 8940 | 30 | 106 | 298 |  |  |  | 44 |
| c1ccc(CCCNC2CCCCN(CCOC(c3ccccc3)c3ccccc3)C2)cc1 (centres undefined) | 1480 | 9.3 | 20 | 159 |  |  |  |  |
| C(=C\c1ccccc1)/CN1CCCN(CCOC(c2ccccc2)c2ccccc2)CC1 | 503 | 0.6 | 8.6 | 838 |  |  |  |  |
| Oc1cccc(CCCNC[C@@H]2CCCN2CCOC(c2ccccc2)c2ccccc2)c1 | 857 | 31 | 222 | 28 |  |  |  |  |
| c1ccc(CCCN2CCCCC(NCCOC(c3ccccc3)c3ccccc3)C2)cc1 (centres undefined) | 2860 | 57 | 74 | 50 |  |  |  |  |
| C[C@@H]1CN(CCCc2ccccc2)[C@@H](C)CN1 | 12200 | > 30000 |  |  |  |  | > 30000 |  |
| Fc1ccc(C(OCCN2CCCN(C/C=C/c3ccccc3)CC2)c2ccc(F)cc2)cc1 | 234 | 3.4 |  | 69 |  |  | 2.6 |  |
| Fc1ccc(C(OCCN2CCN(CCOC(c3ccc(F)cc3)c3ccc(F)cc3)CC2)c2ccc(F)cc2)cc1 | 278 | 40 |  | 5.5 | 36.4 | 1.1 | 7.3 |  |
